Measurements from different studies.
Compare with care: the assays were run in different laboratories.
Target: BDNF/NT-3 growth factors receptor (NTRK2, Homo sapiens, UniProt Q16620)

SMILES	read-out	method	tested at	remaining binding [%]
CC1CCCN1c1nccc(-c2cnn3ncccc23)n1 (stereo not drawn)	binding	–	1 µM	100
CCOCCn1cc(C(=O)Nc2ccc(-n3nc(-c4cccnc4)cc3C(F)(F)F)cn2)ccc1=O	cell-free assay	competition with immobilised ligand	1 µM	100
CN(c1nccc(-c2cnn3ncccc23)n1)C1CC1	binding	–	1 µM	100
O=C(NCc1ncc(C(F)(F)F)cc1Cl)c1ccc2c(c1)C1(CCS(=O)(=O)CC1)[C@@H](C1CC1)N2S(=O)(=O)c1ccc(F)cc1	cell-free assay	competition with immobilised ligand	1 µM	71
CN(C)c1ncc(F)c(-c2cnn3ncccc23)n1	binding	–	1 µM	64
Cc1cnc(Nc2ccc(C(=O)N3CCC(N4CCCC4)CC3)cc2)nc1-c1cc2ccccc2s1	binding	competition with immobilised ligand	1 µM	4.1
CSc1cccnc1N1CCN(Cc2nc3ccccc3[nH]2)CC1	cell-free assay	competition with immobilised ligand	1 µM	100
O=C(NCCCN1CCOCC1)c1ccc(Nc2ncc(Cl)c(-c3ccc(Cl)s3)n2)cc1	binding	competition with immobilised ligand	1 µM	15
C[C@@H]1CCN(c2nccc(-c3cnn4ncccc34)n2)C1	binding	–	1 µM	72
C=CC(=O)N1CCC(C(=O)NCC(=O)N2CCN(c3nc(-c4cnc(N)nc4C(F)F)nc(N4CCOCC4)n3)CC2)CC1	binding	competition with immobilised ligand	1 µM	89
CN([C@@H]1CCc2c(CC(=O)O)c3cc(S(C)(=O)=O)ccc3n2C1)S(=O)(=O)c1ccc(F)cc1	cell-free assay	competition with immobilised ligand	1 µM	100
CNC(=O)[C@@H]1CC[C@@H](n2c(-c3ccc4cnccc4c3)nc3ccc(C(=O)NCc4cccc(C(N)=O)c4)cc32)C1	binding	competition with immobilised ligand	1 µM	100
FC(F)(F)Oc1cccc(-c2cnc3ccc(-c4ccncc4)nn23)c1	cell-free assay	competition with immobilised ligand	5 µM	8.9
CCS(=O)(=O)c1cc2cc(C[C@@](O)(CC(C)(C)c3ccc(F)cc3C(N)=O)C(F)(F)F)[nH]c2cn1	cell-free assay	competition with immobilised ligand	1 µM	84
COc1ccnn2ncc(-c3ccnc(N(C)C)n3)c12	binding	–	1 µM	87
O=C(NCC1CCOCC1)c1n[nH]cc1NC(=O)c1c(F)cccc1F	binding	competition with immobilised ligand	1 µM	100
N[C@@H]1CCN(c2nccc(-c3cnn4ncccc34)n2)C1	binding	–	1 µM	100
CC1=C(C#N)C(c2ccc3c(c2)c(NC(=O)c2ccccc2C)nn3C)C(C#N)=C(C)N1	cell-free assay	competition with immobilised ligand	1 µM	72
CCN1CCN(Cc2ccc(C(=O)Nc3ccc(C)c(Oc4ccc5c(c4)CC(=O)N5)c3)cc2C(F)(F)F)CC1	binding	competition with immobilised ligand	1 µM	81
O=C(c1ccc(Nc2nccc(-c3cc4ccccc4s3)n2)cc1)N1CCC(N2CCCC2)CC1	binding	competition with immobilised ligand	1 µM	59
c1cncc(-c2cccc(Nc3nccc(NC4CCCCC4)n3)c2)c1	binding	competition with immobilised ligand	10 µM	16
